Compound activity from PubChem.
Yeast tox = Compounds toxic to wild-type S. cerevisiae growth; A595 turbidity, 16 h; growth inhibition, % at 25 µM (by protocol); 30,000 tested, 0.3% active; AID 685;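 active means mutant and wild-type yeast strains alike exhibit over 30% growth inhibition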;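 further: 0% = untreated cell controls and 100% = YPD media blanks without cells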
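Incubation: 16 h growth with compound, 30 °C; Material: S. cerevisiae wild-type or eIF2Bepsilon-R284H mutant strain; Signal: turbidity measured as absorbance at 595 nm; Medium: YPD yeast growth medium; Measure: growth inhibition (%) versus cell controls and blanks; Doses: 25 µM single dose.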
eIF2B yeast act = modulators of yeast eIF2B activity; S. cerevisiae eIF2B-epsilon R284H, GCN4-lacZ luminescence; inhibition, % at 25 µM (by protocol); 27,000 tested, 0.91% active;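 active means mutant luminescence inhibited past about 50% while wild type luminescence and mutant growth stay under set limits, limit read from the data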
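Times: 16 h growth with compound at 30 °C, 90 min Beta-Glo step; Assay system: yeast eIF2B-epsilon R284H mutant carrying GCN4–beta-galactosidase fusion; Measure: % inhibition of reporter signal and growth versus controls; Dosing: one concentration, 25 µM, 0.25% DMSO; Buffer or medium: YPD yeast growth medium; Measured by: Beta-Glo luminescence plus absorbance at 595 nm.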
The depositor's hits bear a star; ? = inconclusive; . = no result given. Hits are enriched below; roughly 1% of the tested compounds scored in any of these assays.

SMILES	Yeast tox	eIF2B yeast act
CN(C)S(=O)(=O)c1ccc(C(=O)Nc2ccccc2OC(F)(F)C(F)F)cc1	8	-19
O=C(COc1cccc2ccccc12)Nc1nc2ccccc2[nH]1	30*	.
CCn1ncc(C2=NOC(C(=O)Nc3cnn(C45CC6CC(CC(C6)C4)C5)c3)C2)c1C (stereo not given)	11	26
CCNC(=O)C(Sc1ccccc1)c1ccccc1 (stereo not given)	7	.
C=CCSc1nc(C)c(CC=C)c(=O)[nH]1	.	-23
CC(=O)C1=C(O)C(=O)N(Cc2cccnc2)C1c1ccccc1Cl (stereo not given)	22	24
COc1ccc(-c2cc(-c3ccccc3O)[nH]n2)cc1OC	5	17
C=CCOc1ccc(C2NC(=O)NC(C)=C2C(=O)OC)cc1 (stereo not given)	9	11
Cc1ccccc1N1C(=O)c2ccccc2NC1c1ccncc1 (stereo not given)	0	.
O=C1c2ccccc2S(=O)(=O)N1CC1CC(c2ccccc2)=NO1 (stereo not given)	42*	-7
Cc1ccc(-c2cc(NC(=O)CCl)n(-c3ccccc3)n2)cc1	?	31
CCC(C)N(C(=O)COC(=O)c1[nH]c(C)c(C(C)=O)c1C)C1CCS(=O)(=O)C1 (stereo not given)	-1	54*
COc1ccc(OC)c(NC(=O)CNC(=O)Cn2cnc3ccccc3c2=O)c1	-4	65*
CC(=O)Nc1ccc(C(=O)N2CCN(C(=O)c3ccco3)CC2)cc1	-2	13
Cc1cc(NC(=O)c2cc(-c3cccs3)on2)no1	31*	0
CCOC(=O)Cc1csc(NS(=O)(=O)Cc2ccccc2)n1	5	.
CC1(C)CC(=O)c2cc(OCC(=O)N3CCOCC3)ccc2O1	4	27
COc1ccccc1N1CCN(C(=O)c2ccc(C(C)(C)C)cc2)CC1	.	24
COc1ccc(OC)c(NC(=O)CNC(=O)Cn2c(C)cc3ccccc3c2=O)c1	-10	.
COc1cccc(Oc2cn[nH]c2-c2ccc(OC)cc2O)c1	-9	66*
COCCCNC(=O)CSC1=Nc2ccccc2C2=NC(CC(=O)NCc3ccccc3)C(=O)N12 (stereo not given)	4	38
CCOC(=O)C1=C(C)NC(C)=C(C(=O)OCC)C1C(=O)OCC(=O)N1CCc2ccccc2C1	0	59*
Cc1ccc(-n2c(C)cc(C3N=C(N)Nc4nc5ccccc5n43)c2C)c(C)c1 (stereo not given)	92*	63
Cc1cc(C)nc(N2CCCC(C(=O)NC(C)CCc3ccco3)C2)n1 (stereo not given)	7	14
COc1ccccc1NC(=O)CSc1nncn1-c1cccnc1	8	16
SMILES	Yeast tox	eIF2B yeast act
CCCC(=O)Nc1sc(C(=O)OC)c(C)c1C(N)=O	-9	58*
COc1ccc(OCc2nn3c(-c4ccccn4)nnc3s2)cc1	8	10
CN1CCN(CCC(=O)N2c3ccccc3Sc3ccc(Cl)cc32)CC1	-2	20
CCCOc1ccc(N2C(=O)CC(NCc3ccncc3)C2=O)cc1 (stereo not given)	-3	0
C=CCC(=O)OCC(=O)Nc1ccc(Cl)cn1	14	.
COC(=O)c1ccc(OCC(=O)c2ccccc2)cc1	5	23
C=CCN1C(=O)CN=C1Nc1cccc(C)c1	5	-7
COC(=O)c1nn(-c2ccc3c(c2)CCN3C(C)=O)cc1O	-9	77*
c1ccc2[nH]c(CSc3nc4ccccc4o3)nc2c1	15	-1
CCC(=C(c1ccc(OC)cc1)c1ccc(OC)cc1)c1cn(CC(O)CN2CCN(C)CC2)c2ccccc12 (stereo not given)	102*	97
Cc1cc2n(n1)SC(Nc1ccccc1)N2 (stereo not given)	.	55*
CC(Sc1nc2ccccc2[nH]1)C(=O)Nc1ccc2c(c1)OCCO2 (stereo not given)	16	-33
O=C(Nc1ccccc1C(=O)NC1CCCCC1)c1ccco1	-2	17
Cc1ccc(O)c(-c2cc(-c3cccc(F)c3)n[nH]2)c1	51*	.
COc1cccc(C2NC(CC(C)C)(C(=O)O)C3C(=O)N(Cc4ccccc4)C(=O)C23)c1O (stereo not given)	18	52*
Cn1nnnc1SCC(=O)N1CCc2ccccc2C1	14	11
O=C1CC(N2CCN(c3nc4ccccc4s3)CC2)C(=O)N1Cc1cccs1 (stereo not given)	73*	-26
COc1ccc(Oc2nc3c(c(=O)n(C)c(=O)n3C)n2Cc2cccc(OC)c2)cc1	-16	4
CC(=O)c1c(N2CCOCC2)nc(=S)n(-c2ccc([N+](=O)[O-])cc2)c1C	-3	.
COC(=O)c1cc(OC)c(OC)cc1NC(=O)c1c(C)noc1C	-11	17
Cc1ccccc1-c1cc(-c2ccccc2O)n[nH]1	18	20
O=C1c2ccccc2C(=O)C1c1ccncc1	20	67*
